The source made the active and inactive calls. No cut-off for these calls is given here.
What was measured:
Mus musculus [1] = species on record: Mus musculus; test: Inhibition of mouse NR2B(deltaATD) mutant receptor
Rattus norvegicus [2] = test: Effect on locomotor activity in Sprague-Dawley rat at 300 mg/kg, ip; format: functional, organism-based; parameters: dose 300 mg/kg
How it was run: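 Sprague–Dawley rats, 100–200 g, habituated to the room for ≥30 min. Basal activity recorded for 1 h in infrared photobeam activity chambers. Animals then dosed ip and returned to the chamber for 2 h; total horizontal activity recorded. Daily controls were vehicle (negative) and 0.3 mg/kg MK-801 ip in saline (positive). ANOVA with Dunnett's post hoc test.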

[3] = Inhibition of L-type calcium channel
[4] = biological target: Glutamate receptor 4 (Rattus norvegicus) (UniProt P19493); test: Inhibition of rat recombinant GluR4 expressed in Xenopus oocytes assessed as inhibition of kainate-induced evoked current at 3 uM by two electrode voltage clamp method; format: cell-based; conditions: Oocyte
How it was run: (§1)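 Xenopus oocytes injected with 5–10 ng rat receptor cRNA and kept in Barth's solution at 18 °C. Two-electrode voltage clamp at −40 mV and 23 °C, 2–7 days after injection, in 90 NaCl/1 KCl/10 HEPES/0.5 BaCl2 mM at pH 7.3 or 7.6. Agonists: 50 μM kainate for GluR3, GluR4 and GluR2/3; 3 nM domoate for GluR6; 100 μM AMPA for GluR6/KA1. Current expressed as % of control; paired t test.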

[5] = biological target: Sodium-dependent noradrenaline transporter (Homo sapiens, UniProt P23975); test: Binding affinity to norepinephrine transporter
Rattus norvegicus [6] = test: Anticonvulsant activity in Sprague-Dawley rat assessed as inhibition of electroshock-induced tonic hind limb extension at 100 mg/kg, ip administered 30 mins before electroshock; format: functional, organism-based; parameters: dose 100 mg/kg; conditions: Hindlimb
How it was run: (§2)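 Male Sprague–Dawley rats, 100–125 g, with 1% lidocaine dropped into each conjunctiva before maximal electroshock. Compound given ip in DMSO 30 min before the stimulus. Tested on three consecutive days: untreated on days 1 and 3, compound on day 2. Duration of tonic hind limb extension scored visually. Vehicle served as negative control and carbamazepine 60 mg/kg as positive control. ANOVA with Bonferroni post hoc test.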

Plasma = test: Half life in rat plasma at 30 mg/kg, ip by LC-MS/MS analysis; format: ADME, organism-based; parameters: dose 30 mg/kg, route intraperitoneal; conditions: in vivo
How it was run: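 Fasted rats (n = 3 per dose) given 30 mg/kg ip in 2% dimethyl acetamide/98% 5% hydroxypropyl cyclodextrin. Plasma sampled at several time points up to 240 min and extracted with 5 volumes of cold acetonitrile. Parent compound measured by LC-MS/MS (MRM) against a standard curve to give plasma t1/2.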

[7] = Inhibition of sodium channel
How it was run: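 Rat cortical neurons cultured from E17 embryos and recorded at 5–10 days by whole-cell patch clamp at 23 °C. Holding −60 mV with 100 ms steps, in the presence of bicuculline, CNQX and DL-APV. Tetrodotoxin-sensitive Na+ current measured at −10 mV; mean compared by paired t test.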

[8] = biological target: Glutamate receptor 3 (Rattus norvegicus) (UniProt P19492); test: Inhibition of rat recombinant GluR3 expressed in Xenopus oocytes assessed as inhibition of kainate-induced evoked current at 3 uM by two electrode voltage clamp method; format: cell-based; conditions: Oocyte; how it was run: as §1
[9] = biological target: Glutamate NMDA receptor; Grin1/Grin2b (Rattus norvegicus, UniProt P35439+Q00960); test: Inhibition of rat recombinant NR1/NR2B receptor expressed in Xenopus oocytes assessed as inhibition of glutamate and glycine-induced evoked current by two electrode voltage clamp method; format: cell-based, Oocyte
Glutamate NMDA receptor; Grin1/Grin2b, sequence (Q00960 whole entry, other chains not shown): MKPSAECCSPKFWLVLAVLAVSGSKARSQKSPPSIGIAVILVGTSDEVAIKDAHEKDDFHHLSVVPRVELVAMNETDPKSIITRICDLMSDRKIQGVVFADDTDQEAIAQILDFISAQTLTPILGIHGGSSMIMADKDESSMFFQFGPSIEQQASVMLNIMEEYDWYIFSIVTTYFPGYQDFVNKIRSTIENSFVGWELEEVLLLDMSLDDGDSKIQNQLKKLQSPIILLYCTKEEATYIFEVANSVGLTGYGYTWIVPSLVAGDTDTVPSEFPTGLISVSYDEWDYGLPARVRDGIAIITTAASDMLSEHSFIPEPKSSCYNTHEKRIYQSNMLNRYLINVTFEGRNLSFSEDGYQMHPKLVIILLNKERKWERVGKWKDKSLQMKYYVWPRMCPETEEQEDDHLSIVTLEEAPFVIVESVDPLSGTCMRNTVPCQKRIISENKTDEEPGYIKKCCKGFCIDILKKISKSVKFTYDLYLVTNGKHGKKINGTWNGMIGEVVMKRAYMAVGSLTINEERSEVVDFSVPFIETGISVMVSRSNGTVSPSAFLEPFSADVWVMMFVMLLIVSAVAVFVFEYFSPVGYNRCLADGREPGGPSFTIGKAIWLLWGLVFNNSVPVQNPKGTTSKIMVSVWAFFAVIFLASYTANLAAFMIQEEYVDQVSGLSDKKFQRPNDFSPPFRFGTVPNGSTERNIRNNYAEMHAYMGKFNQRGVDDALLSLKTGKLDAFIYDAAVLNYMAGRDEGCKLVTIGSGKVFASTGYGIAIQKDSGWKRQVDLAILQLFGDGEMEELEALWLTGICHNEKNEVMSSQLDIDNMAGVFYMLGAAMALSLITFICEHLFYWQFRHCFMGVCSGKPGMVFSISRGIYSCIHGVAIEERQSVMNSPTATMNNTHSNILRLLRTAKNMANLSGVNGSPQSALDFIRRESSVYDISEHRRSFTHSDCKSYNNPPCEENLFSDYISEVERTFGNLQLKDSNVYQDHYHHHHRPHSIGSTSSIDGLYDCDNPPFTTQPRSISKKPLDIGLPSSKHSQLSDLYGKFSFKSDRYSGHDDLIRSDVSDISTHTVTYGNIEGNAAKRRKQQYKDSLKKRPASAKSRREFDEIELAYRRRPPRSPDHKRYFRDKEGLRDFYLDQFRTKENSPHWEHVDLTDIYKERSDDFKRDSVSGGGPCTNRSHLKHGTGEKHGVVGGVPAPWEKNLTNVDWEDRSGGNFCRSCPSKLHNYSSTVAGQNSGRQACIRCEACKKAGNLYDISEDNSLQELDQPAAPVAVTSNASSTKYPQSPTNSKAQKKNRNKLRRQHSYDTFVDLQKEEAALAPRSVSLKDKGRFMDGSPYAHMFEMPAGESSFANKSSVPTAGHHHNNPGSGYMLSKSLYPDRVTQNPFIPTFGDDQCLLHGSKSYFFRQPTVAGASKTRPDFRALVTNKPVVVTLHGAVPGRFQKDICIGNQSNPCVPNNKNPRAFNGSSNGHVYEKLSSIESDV

Mus musculus [10] = test: Effect on motor coordination in mouse at 30 mg/kg, ip administered 20 mins prior to test after 5 days by rotarod test; format: ADME, organism-based; parameters: dose 30 mg/kg, route intraperitoneal; conditions: in vivo, 120 h
How it was run: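 Accelerating rotorod: mice held 10 s at 5 rpm, then accelerated from 5 to 35 rpm over 5 min; latency to fall recorded by light sensor. Four trials per day for 5 days, 25 min between trials. On day 5, mice were randomized and given a 5 mL/kg ip injection in 25% DMSO/75% saline 20 min before the first trial. Operator blinded; ANOVA with Dunnett's post hoc test.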

[11] = biological target: Glutamate receptor ionotropic, kainate 2 (Rattus norvegicus) (UniProt P42260); test: Inhibition of rat recombinant GluR6/KA1 expressed in Xenopus oocytes assessed as inhibition of AMPA-induced evoked current at 3 uM by two electrode voltage clamp method; format: cell-based; conditions: Oocyte; how it was run: as §1
Glutamate receptor ionotropic, kainate 2 (Rattus norvegicus), sequence (P42260 whole entry): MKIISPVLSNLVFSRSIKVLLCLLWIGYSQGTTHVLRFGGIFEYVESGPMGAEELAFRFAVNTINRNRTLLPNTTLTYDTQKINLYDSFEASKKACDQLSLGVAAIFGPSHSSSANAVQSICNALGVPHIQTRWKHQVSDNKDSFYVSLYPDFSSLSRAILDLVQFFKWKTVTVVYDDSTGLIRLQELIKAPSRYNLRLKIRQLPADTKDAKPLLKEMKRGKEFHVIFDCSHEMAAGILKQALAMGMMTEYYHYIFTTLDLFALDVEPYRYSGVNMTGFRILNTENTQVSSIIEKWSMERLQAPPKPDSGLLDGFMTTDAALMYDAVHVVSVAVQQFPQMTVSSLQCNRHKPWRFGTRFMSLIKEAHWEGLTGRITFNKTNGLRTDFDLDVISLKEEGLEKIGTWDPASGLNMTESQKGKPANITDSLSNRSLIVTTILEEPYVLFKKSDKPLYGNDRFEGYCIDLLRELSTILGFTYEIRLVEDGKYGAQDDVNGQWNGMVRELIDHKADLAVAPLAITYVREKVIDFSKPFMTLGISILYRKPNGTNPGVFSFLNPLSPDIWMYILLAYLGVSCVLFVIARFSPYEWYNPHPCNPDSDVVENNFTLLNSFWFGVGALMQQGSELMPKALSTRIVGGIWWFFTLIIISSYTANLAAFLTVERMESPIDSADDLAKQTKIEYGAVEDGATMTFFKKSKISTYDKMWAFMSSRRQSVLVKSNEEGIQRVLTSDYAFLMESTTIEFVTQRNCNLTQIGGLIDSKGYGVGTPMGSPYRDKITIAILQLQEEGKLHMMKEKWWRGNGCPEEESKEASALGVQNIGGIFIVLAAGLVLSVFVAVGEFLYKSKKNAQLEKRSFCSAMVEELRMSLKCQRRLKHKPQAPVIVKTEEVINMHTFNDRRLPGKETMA

[12] = biological target: Voltage-gated inwardly rectifying potassium channel KCNH2 (Homo sapiens, UniProt Q12809); test: (§3) Displacement of [3H]astemizole from human ERG expressed in HEK293 cells
Voltage-gated inwardly rectifying potassium channel KCNH2, sequence (Q12809 whole entry): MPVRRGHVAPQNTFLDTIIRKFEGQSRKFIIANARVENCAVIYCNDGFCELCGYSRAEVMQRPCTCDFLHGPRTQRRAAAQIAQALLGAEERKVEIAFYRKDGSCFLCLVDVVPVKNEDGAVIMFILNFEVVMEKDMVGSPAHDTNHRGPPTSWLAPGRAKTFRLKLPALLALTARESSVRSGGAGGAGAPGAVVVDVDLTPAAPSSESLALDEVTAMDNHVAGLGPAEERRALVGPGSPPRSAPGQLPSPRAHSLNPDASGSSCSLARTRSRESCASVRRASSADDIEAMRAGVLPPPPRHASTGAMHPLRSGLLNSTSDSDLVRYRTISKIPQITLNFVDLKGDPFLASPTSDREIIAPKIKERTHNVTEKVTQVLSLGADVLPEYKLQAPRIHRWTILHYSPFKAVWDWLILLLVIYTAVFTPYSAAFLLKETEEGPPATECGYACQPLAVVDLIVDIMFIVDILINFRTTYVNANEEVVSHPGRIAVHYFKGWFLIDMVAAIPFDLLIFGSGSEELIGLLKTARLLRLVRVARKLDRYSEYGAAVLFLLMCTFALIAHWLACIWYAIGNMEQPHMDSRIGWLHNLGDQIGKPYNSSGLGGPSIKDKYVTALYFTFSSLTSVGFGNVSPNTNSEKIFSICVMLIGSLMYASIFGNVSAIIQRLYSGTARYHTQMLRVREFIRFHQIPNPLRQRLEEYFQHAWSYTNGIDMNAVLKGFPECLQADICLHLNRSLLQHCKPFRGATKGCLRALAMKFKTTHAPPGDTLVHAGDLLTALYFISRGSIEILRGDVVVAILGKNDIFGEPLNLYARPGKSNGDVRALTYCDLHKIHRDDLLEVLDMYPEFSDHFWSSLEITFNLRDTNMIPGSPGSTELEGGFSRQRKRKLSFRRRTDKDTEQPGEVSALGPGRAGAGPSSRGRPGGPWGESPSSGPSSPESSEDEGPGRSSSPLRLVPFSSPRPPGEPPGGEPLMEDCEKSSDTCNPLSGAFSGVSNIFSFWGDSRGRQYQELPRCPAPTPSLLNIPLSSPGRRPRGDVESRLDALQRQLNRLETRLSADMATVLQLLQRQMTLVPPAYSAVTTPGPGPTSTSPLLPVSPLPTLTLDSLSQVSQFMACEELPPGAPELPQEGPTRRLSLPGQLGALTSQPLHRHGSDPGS

hERG (KCNH2) = hERG (KCNH2) (Homo sapiens, UniProt Q12809); test: as §3; conditions: human, HEK293 cells expressing human ERG, probe [3H]astemizole
hERG (KCNH2), sequence (Q12809 whole entry): as above

Cortical neurone = test: Neuroprotective effect against NMDA-induced toxicity in Sprague-Dawley rat cultured cortical neurons assessed as LDH release pretreated 15 mins before NMDA treatment assessed after 16 to 24 hrs by spectrophotometry; format: functional
How it was run: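 Rat cortical cultures (E16–E19) used at 9–12 days. Cells pretreated 15 min in ACSF at pH 7.6, then exposed 10 min at room temperature to 100 μM NMDA plus 10 μM glycine with compound present. Washed with D-APV/CNQX. LDH release measured 16–24 h later as a fraction of total. Scaled between the D-APV minimum and the NMDA maximum; cultures with <10% death discarded.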

[13] = biological target: Ionotropic glutamate receptor NMDA 1/2D (Rattus norvegicus) (UniProt P35439+Q62645); test: Inhibition of rat recombinant NR1/NR2D receptor expressed in Xenopus oocytes assessed as inhibition of glutamate and glycine-induced evoked current at 3uM by two electrode voltage clamp method; format: cell-based; conditions: Oocyte
[14] = Inhibition of N-type calcium channel
[15] = biological target: Adrenergic receptor alpha-2 (Rattus norvegicus, UniProt P22086+P19328+P22909); test: Binding affinity to alpha2 adrenergic receptor in rat brain; format: tissue-based
[16] = biological target: Glutamate NMDA receptor; GRIN1/GRIN2B (Homo sapiens) (UniProt Q05586+Q13224); test: Inhibition of human NR1/NR2B receptor
Rattus norvegicus [17] = test: Anticonvulsant activity in Sprague-Dawley rat assessed as inhibition of electroshock-induced tonic hind limb extension at 30 mg/kg, ip administered 30 mins before electroshock; format: functional, organism-based; parameters: dose 30 mg/kg; conditions: Hindlimb; how it was run: as §2
[18] = biological target: Glutamate NMDA receptor; Grin1/Grin2a (Rattus norvegicus) (UniProt P35439+Q00959); test: Inhibition of rat recombinant NR1/NR2A receptor expressed in Xenopus oocytes assessed as inhibition of glutamate and glycine-induced evoked current at 3uM by two electrode voltage clamp method; format: cell-based; conditions: Oocyte
Neuron = test: Inhibition of voltage-gated potassium current in E17 Sprague-Dawley rat neurons at 3 uM by whole cell patch clamp method; format: functional
Mus musculus [19] = test: Plasma concentration in C57BL/6 mouse at 30 mg/kg, ip; format: ADME, organism-based; parameters: dose 30 mg/kg, route intraperitoneal; conditions: in vivo
[20] = Protein binding in mouse plasma; format: ADME, cell-free; conditions: read-out: PPB (converted)

For CS(=O)(=O)Nc1ccc(OC[C@@H](O)CNCCc2ccc(Cl)c(Cl)c2)cc1, the Activity (Mus musculus [1]) was “inactive”, the Activity (Rattus norvegicus [2]) was “inactive” and the IC50 [3] was greater than 5000 nM. For the same compound, the Activity [4] was “inactive”, the IC50 [5] was 500 nM and the Activity (Rattus norvegicus [6]) was “Active”. For the same compound, the t1/2 (Plasma) was 1.1 h, the IC50 [7] was greater than 5000 nM and the Activity [8] was “inactive”. For the same compound, the IC50 [9] was 50 nM, the Activity (Mus musculus [10]) was “Non-toxic” and the Activity [11] was “inactive”. For the same compound, the IC50 [12] was 730 nM, the IC20 (hERG (KCNH2)) was greater than 174 nM and the Activity (Cortical neurone) was “Dose-dependent effect”. For the same compound, the Activity [13] was “inactive”, the IC50 [14] was greater than 5000 nM and the IC50 [15] was greater than 3000 nM. The Activity [16] was 53 nM, the Activity (Rattus norvegicus [17]) was “inactive” and the Activity [18] was “inactive”. The Activity (Neuron) was 0.72 nanoampere, the concentration (Mus musculus [19]) was 1000 nM and the fraction unbound [20] was 0.12.

Source: ChEMBL document CHEMBL1140127, “Enantiomeric propanolamines as selective N-methyl-D-aspartate 2B receptor antagonists” (J Med Chem, 2008)
